Results as given in ChEMBL document CHEMBL1123758, “Thromboxane synthetase inhibitors and antihypertensive agents. 3. N-[(1H-imidazol-1-yl)alkyl]heteroaryl amides as potent enzyme inhibitors” (J Med Chem, 1987).
Calls of active or inactive are those of the source.

Tests used:
[1] = molecular target: T1, Thromboxane-A synthase (Rattus norvegicus) (UniProt P49430); conditions: at 100 µM
T1 sequence (whole entry): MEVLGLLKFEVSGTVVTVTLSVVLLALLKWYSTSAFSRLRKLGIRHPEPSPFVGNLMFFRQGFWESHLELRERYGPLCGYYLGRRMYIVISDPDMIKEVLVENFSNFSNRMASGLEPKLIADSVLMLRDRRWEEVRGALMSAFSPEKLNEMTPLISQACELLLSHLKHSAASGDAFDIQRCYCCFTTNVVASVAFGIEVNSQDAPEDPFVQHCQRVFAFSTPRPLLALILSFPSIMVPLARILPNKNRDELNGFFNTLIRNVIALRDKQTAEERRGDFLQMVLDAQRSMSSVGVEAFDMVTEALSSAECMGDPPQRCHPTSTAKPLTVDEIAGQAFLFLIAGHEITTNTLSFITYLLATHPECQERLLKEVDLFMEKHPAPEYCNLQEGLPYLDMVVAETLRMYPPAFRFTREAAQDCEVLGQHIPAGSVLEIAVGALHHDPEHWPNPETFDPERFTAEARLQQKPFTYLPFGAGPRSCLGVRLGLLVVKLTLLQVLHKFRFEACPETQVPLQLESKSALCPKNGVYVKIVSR

[2] = molecular target: T2, Thromboxane-A synthase (Rattus norvegicus, UniProt P49430); assay: Inhibition of thromboxane formation at a concentration of 10e -6 M.
T2 sequence (P49430 whole entry): T1 sequence (whole entry)

[3] = test system: Rattus norvegicus; assay: Antihypertensive activity was measured in spontaneously hypertensive rats (SHR) at 100 mg/kg peroral dose (2 days); NA denotes inactive; format: functional, organism-based; set-up: dose 100 mg/kg
Summary of the method: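 Male 16-week-old Okamoto SHR, mean arterial pressure about 170 mmHg. Dosed by gavage at 100 mg/kg (or less) as a suspension in 2% preboiled starch, with 0.9% NaCl loading at 25 mL/kg. A second identical dose without saline was given 24 h later. Mean arterial pressure was read at 28 h, using one to three rats. Active if ≤116 mmHg in one rat or a two-rat average ≤122 mmHg.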

[4] = molecular target: T1, Thromboxane-A synthase (Rattus norvegicus); assay: Inhibition of thromboxane formation at a concentration of 10e -4 M.
Summary of the method: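 Washed SHR platelets in oxygenated Krebs phosphate buffer pH 7.4, (4.5-6.0) × 10^4 platelets/µL, with drug or vehicle, 10 min at 37 °C. Stopped on ice with citric acid. TXB2 in the supernatant was measured by direct RIA. Boiled-sample blanks were subtracted, then percent inhibition of TXB2 formation was calculated. Replicate number varies by entry.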

[5] = test system: Rattus norvegicus; assay: Antihypertensive activity was measured in spontaneously hypertensive rats (SHR) at 100 mg/kg peroral dose (2 days); active; format: functional, organism-based; set-up: dose 100 mg/kg
Summary of the method: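 Male Okamoto SHR, 16 weeks old, mean arterial pressure about 170 mmHg. Compound suspended in 2% preboiled starch at 50 mg/mL and given by gavage at 100 mg/kg or less with 0.9% NaCl loading (25 mL/kg). An identical dose without saline followed 24 h later. Mean arterial pressure was read 28 h after the first dose in one to three rats. Active: one rat ≤116 mmHg, or mean of two ≤122 mmHg.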

Row | inhibition [1] [%] | IC50 [2] [nM] | inhibition [4] [%] | SMILES | Activity [3] | Activity [5]
1 | 100 |  |  | CC(CNC(=O)c1cc2cc(Cl)ccc2[nH]1)Cn1ccnc1 (stereo unspecified) |  | 
2 | 100 |  |  | O=C(NCCCCn1ccnc1)c1cc2cc(Cl)ccc2[nH]1 |  | 
3 | 100 | 2000 |  | CC(CCNC(=O)c1ccc(Cl)s1)n1ccnc1 (stereo unspecified) |  | 
4 | 100 |  |  | O=C(NC/C=C/Cn1ccnc1)c1ccc(Cl)s1 | inactive | 
5 | 100 | 7 |  | O=C(NCCCCCn1ccnc1)c1cc2cc(Cl)ccc2[nH]1 |  | 
6 | 100 |  |  | Cc1cn(CCCNC(=O)c2cc3cc(Cl)ccc3[nH]2)cn1 | inactive | 
7 | 85 |  |  | Cc1cn(CCCNC(=O)c2cc3ccccc3n2C)cn1 | inactive | 
8 | 56 |  |  | Cc1nccn1CCCNC(=O)c1cc2ccccc2n1C | inactive | 
9 | 83 |  |  | O=C(NCCCCn1cncn1)c1ccc(Cl)s1 | inactive | 
10 | 100 |  |  | O=C(NCCCCCn1cncn1)c1ccc(Cl)s1 | inactive | 
11 |  | 27 | 93 | O=C(NCCCCCCCCn1ccnc1)c1cc2cc(Cl)ccc2[nH]1 |  | 
12 | 100 | 100 |  | O=C(NCCCn1ccnc1)c1cc2cc(Cl)ccc2s1 | inactive | 
13 | 22 |  |  | O=C(NCCCCn1cncn1)c1ccco1 | inactive | 
14 | 93 |  |  | O=C(NCCCn1ccnc1)c1cccs1 | inactive | 
15 | 70 |  |  | O=C(NCCn1ccnc1)c1sc2ccccc2c1Cl |  | 
16 | 64 |  |  | O=C(NCCCn1cncn1)c1ccc(Cl)s1 | inactive | 
17 | 78 |  |  | Cc1nccn1CCCNC(=O)c1ccc(Cl)s1 |  | 
18 | 96 |  |  | O=C(NCCCn1ccnc1)c1sc2cc(F)ccc2c1Cl | inactive | 
19 | 100 | 400 |  | O=C(NCCCn1ccnc1)c1cc(Br)c(Br)s1 | inactive | 
20 | 96 |  |  | Cc1ccc2c(Cl)c(C(=O)NCCCn3ccnc3)sc2c1 | inactive | 
21 | 83 |  |  | O=C(NCCCn1ccnc1)c1cccnc1 | inactive | 
22 |  |  | 98 | CC(CNC(=O)c1ccc(Cl)nc1)Cn1ccnc1 (stereo unspecified) |  | 
23 | 100 | 40 |  | O=C(NCCCCn1ccnc1)c1cc2ccccc2[nH]1 | inactive | 
24 | 64 |  |  | O=C(NCCCn1ccnc1)c1ccc([N+](=O)[O-])o1 |  | Active
25 | 97 |  |  | O=C(NCCCn1ccnc1)c1ccco1 | inactive | 
26 | 89 |  |  | Cn1c(C(=O)NCCCn2ccnc2)cc2ccccc21 | inactive | 
27 | 82 |  |  | O=C(NCCCn1ccnc1)c1ccc(Br)o1 | inactive | 
28 | 100 | 200 |  | O=C(NCCCCCn1ccnc1)c1ccc(Cl)s1 | inactive | 

Row | inhibition [1] [%] | IC50 [2] [nM] | inhibition [4] [%] | SMILES | Activity [3] | Activity [5]
29 |  | 3000 | 98 | CC(CCNC(=O)c1ccc(Cl)nc1)n1ccnc1 (stereo unspecified) |  | 
30 | 91 |  |  | O=C(NCCCCn1ccnc1)c1sc2ccccc2c1Cl | inactive | 
31 |  |  | 64 | O=C(NCCCn1ccnc1)c1cccnc1Cl |  | 
32 | 94 |  |  | O=C(NCCCn1ccnc1)c1cc2ccccc2[nH]1 |  | 
33 | 97 | 300 |  | O=C(NCCCn1ccnc1)c1cc2ccccc2o1 | inactive | 
34 | 100 | 300 |  | O=C(NCCCn1ccnc1)c1sc2ccccc2c1Cl |  | 
35 | 98 | 50 |  | CC(CCNC(=O)c1cc2cc(Cl)ccc2[nH]1)n1ccnc1 (stereo unspecified) |  | 
36 |  |  | 44 | Cc1nccn1CCCNC(=O)c1ccc(Cl)nc1 |  | 
37 | 95 | 3000 |  | O=C(NCCCCn1ccnc1)c1cccs1 |  | 
38 | 95 |  |  | Cc1cn(CCCNC(=O)c2ccc(Cl)s2)cn1 | inactive | 
39 | 96 | 1300 |  | Cc1ccc(C(=O)NCCCn2ccnc2)s1 | inactive | 
40 | 87 |  |  | O=C(NCCCCn1ccnc1)c1ccco1 | inactive | 
41 |  |  | 87 | O=C(NCCCn1ccnc1)c1ccc(Cl)nc1 |  | 
42 | 100 |  |  | Cc1cn(CCCNC(=O)c2cc3ccccc3[nH]2)cn1 | inactive | 
43 | 100 | 200 |  | O=C(NCCCCCCn1ccnc1)c1ccc(Cl)s1 | inactive | 
44 |  | 8000 | 94 | O=C(NCCCCn1ccnc1)c1ccc(Cl)nc1 |  | 
45 |  |  | 86 | Cc1cn(CCCNC(=O)c2ccc(Cl)nc2)cn1 |  | 
46 | 95 |  |  | O=C(NCCCn1ccnc1)c1cc2cc(Cl)ccc2[nH]1 | inactive | 
47 | 84 |  |  | O=C(NCCCn1cncn1)c1cc2ccccc2o1 | inactive | 
48 | 99 | 200 |  | O=C(NCCCCn1ccnc1)c1ccc(Cl)s1 |  | 
49 | 95 | 600 |  | O=C(NCCCn1ccnc1)c1ccc(Cl)s1 |  | 
50 |  | 70 | 96 | O=C(NCCCCCCCCn1ccnc1)c1ccc(Cl)s1 |  | 
51 |  | 3000 | 100 | O=C(NCCCCCn1ccnc1)c1ccc(Cl)nc1 |  | 
52 | 96 |  |  | COc1ccc2[nH]c(C(=O)NCCCn3ccnc3)cc2c1 | inactive | 
53 | 30 |  |  | O=C(NCCCn1cncn1)c1cccs1 | inactive | 
54 | 70 |  |  | O=C(NCCCn1cnc(-c2ccccc2)c1)c1ccc(Cl)s1 | inactive | 
55 | 65 |  |  | O=C(NCCn1ccnc1)c1ccco1 |  | 
